This is an account of results in article PMC2923871 (Journal of Medicinal Chemistry, 2010).

Read-outs that look alike come from different tables or passages of the source.

For data set [1] the following is noted: phosphate buffer pH 7.4; previously reported compound; cited from earlier work.
A short description of data set [2]: Pooled human liver microsomal assay. To be noted: pooled human liver microsomes, 0.5 μM compound, NADPH. In kind it is in vitro ADME. The essentials: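 Microsomes at 0.5 mg/mL in 50 mM potassium phosphate, pH 7.4, reaction started with excess NADPH. Aliquots at 0, 3, 6, 9, 15 and 30 min quenched in acetonitrile, internal standard added, protein spun down, UPLC-MS/MS. Rate constant from exponential decay of compound/internal standard peak-area ratio. CLi scaled by incubation volume/mg protein and 52.5 mg protein/g liver. Verapamil positive control.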
On the technique in general: Microsomes from liver hold many membrane-bound enzymes, among them those of drug oxidation.

The test system of data set [3] is bloodstream form T. b. brucei BS427. The data set can be described thus: Trypanocidal activity, Alamar Blue assay. Type of data set: cell-based. Background: The colour change of resazurin is a common sign of viable cells or microbes.
Data set [4] is described as follows: Chemical stability in phosphate buffer at pH 7.4. In kind it is physicochemical. The following applies: pH 7.4, t1/2 pH 7.4, phosphate buffer pH 7.4.
For the next data set, the system named is T. brucei. To be noted: cited from earlier work.

What is called half-life is how long it takes for the measured level to halve. Turning to `COC(=O)[C@@H](C)NP(=O)(OC[C@H]1OC(C)(C)O[C@H]1C(=O)NO)Oc1ccc([N+](=O)[O-])cc1` (stereo partly drawn) [15a], the half-life result in data set [1] was “about 50 min”. In the case of `CCOC(=O)[C@H](NP(=O)(OC[C@H]1OC(C)(C)O[C@H]1C(=O)NO)Oc1ccccc1)C(C)C` (stereo partly drawn) [15f], in data set [2], the “PHLM Cli” value is reported as below 0.5 mL/min/g. `CCOC(=O)[C@H](NP(=O)(OC[C@H]1OC(C)(C)O[C@H]1C(=O)NO)Oc1ccc(C)cc1)C(C)C` (stereo partly drawn) [15l]: in data set [2], the “PHLM Cli” value is recorded as below 0.5 mL/min/g.

The IC50 is the concentration that gives 50% inhibition. A high value points to weaker potency in that assay. In the case of `COC(=O)[C@@H](C)NP(=O)(OC[C@H]1OC(C)(C)O[C@H]1C(=O)NO)Oc1cccc(C)c1C` (stereo partly drawn) [15o], the IC50 in data set [3] (Trypanosoma brucei) amounted to 0.27 µM. The half-life in data set [4] is 30 h. Regarding `CCOC(=O)[C@H](NP(=O)(OC[C@H]1OC(C)(C)O[C@H]1C(=O)NO)Oc1cccc(C)c1C)C(C)C` (stereo partly drawn) [15p], in data set [2], the “PHLM Cli” value is below 0.5 mL/min/g. As to `Cc1cccc(OP(=O)(N[C@@H](C(=O)OC(C)(C)C)C(C)C)OC[C@H]2OC(C)(C)O[C@H]2C(=O)NO)c1C` (stereo partly drawn) [15q], the increase in activity result in data set [3] (15q relative to 15a) was “more than 5000 times”.

In general, EC50 refers to the concentration at which the effect is half-maximal. For `CC1(C)O[C@H](COP(=O)(O)O)[C@H](C(=O)NO)O1` [compound 1, 2,3-O-Isopropylidene-4-erythrono hydroxamate], in the data set with T. brucei (T. brucei cell culture, previously reported compounds), the EC50 was above 330 µM. The “activity against the parasite” value in the data set on T. brucei (result in words) was “inactive”.
